The list is not random: actives were taken first. Their share in the collection is about 1.8%.
CHRM5 antagonist: blocks acetylcholine activation of human M5 receptor; P08912; CHO-hM5 cells, Fluo-8 calcium fluorescence, ACh EC80; inhibition, % at 3 µM; 0.59% of 360,000 active; AID 624040;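 active = inhibition above a per-plate cutoff, the mean of that plate's test compounds plus 3 SD, cut at about 27% in these data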
Target sequence (P08912 whole entry, looked up): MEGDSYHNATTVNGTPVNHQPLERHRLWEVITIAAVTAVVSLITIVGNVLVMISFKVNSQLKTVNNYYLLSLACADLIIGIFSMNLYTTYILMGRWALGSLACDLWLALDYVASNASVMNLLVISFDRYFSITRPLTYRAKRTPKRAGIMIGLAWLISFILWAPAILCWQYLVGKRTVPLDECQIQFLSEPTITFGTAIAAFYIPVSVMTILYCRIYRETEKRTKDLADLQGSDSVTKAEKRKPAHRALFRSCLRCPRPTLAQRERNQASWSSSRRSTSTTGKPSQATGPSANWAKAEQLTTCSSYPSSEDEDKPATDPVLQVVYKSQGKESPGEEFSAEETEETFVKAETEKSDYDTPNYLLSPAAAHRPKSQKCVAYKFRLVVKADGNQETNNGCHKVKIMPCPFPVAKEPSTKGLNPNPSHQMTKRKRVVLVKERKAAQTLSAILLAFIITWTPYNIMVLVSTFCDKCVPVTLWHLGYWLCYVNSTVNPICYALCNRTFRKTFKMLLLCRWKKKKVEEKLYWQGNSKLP
M5 PAM: positive allosteric modulators of human muscarinic M5 receptor; activation, % at 3 µM; AID 624038; 0.3% of 360,000 active; CHO-K1 hM5, Fluo-8 calcium, ACh EC20 PAM; 0% = ACh EC20, 100% = ACh EC100; P08912;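 active = activation above the run cutoff, the mean activation of all test compounds plus 3 SD, cut at about 18% in these data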
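System: CHO-K1 cell line with stable human muscarinic M5 receptor expression | Also added: EC20 acetylcholine as agonist stimulus | Compound: One concentration, 3 µM final (nominal) | Timing: Fluo-8 loading 80 min at 37 °C plus 30 min room temperature | Measured by: Fluo-8 calcium dye fluorescence, kinetic read | Read-out basis: % activation, ACh-normalized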
M5 ag: agonists of human muscarinic M5 receptor (CHRM5). P08912. CHO-K1 hM5 cells, Fluo-8 calcium fluorescence; 0% DMSO wells, 100% maximal acetylcholine response. activation, % at 3 µM. 0.19% of 360,000 active;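 active = activation above the run's mean over test compounds plus 3 SD, cut at about 23% in these data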;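 also: signal is peak over basal fluorescence ratio across the kinetic read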
M4 ag: agonists of human muscarinic M4 receptor (CHRM4); CHO-K1 hM4/Gqi5, Fluo-8 calcium fluorescence; vehicle 0%, full acetylcholine response 100%; activation, % at 3 µM; 0.14% of 360,000 active; AID 624127;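 active = activation above the run mean over all test wells plus 3 SD, cut at about 32% in these data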;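 also: peak over basal fluorescence ratio per well then scaled between controls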
CHRM4 PAM: potentiates acetylcholine response at human M4 receptor. P08173. CHO-K1 hM4/Gqi5, Fluo-8 calcium fluorescence, ACh EC20; 0% = ACh EC20, 100% = maximal ACh. activation, % at 3 µM. 0.4% of 360,000 active. AID 624126;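 active = activation above its plate's cutoff, the mean activation of sample wells plus 3 SD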
M4 antag: CHRM4 antagonism in calcium assay. P08173. CHO-hM4 cells, ACh EC80, Fluo-8 calcium fluorescence. inhibition, % at 3 µM. 0.73% of 360,000 active. AID 624125;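 active = inhibition above its plate's cutoff, the mean inhibition of sample wells plus 3 SD, cut at about 27% in these data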
Of the large screens only hits and unclear results are named; the others gave an inactive call; ! = a repeat was not active.

C=C(C)C1CC=C(C)/C(=N/NC(=O)COc2ccc(Cl)cc2)C1 (stereo not given)	CHRM4 PAM 20
Cc1ccccc1C(=O)NN1C(=O)CSC1=S	none
CC(C)(C)OC(=O)NCCCCCc1cn([C@@H](CO)C(=O)NCCCCCCCCCCC(=O)N2CCN(C(=O)OC(C)(C)C)CC2)nn1	CHRM5 antagonist 38, M4 ag 34, M4 antag 69
Cc1ccc(C2(c3ccccc3)NC(=O)N(CC(=O)NCc3ccco3)C2=O)cc1C (stereo not given)	M5 PAM 18.1
COc1ccc(S(=O)(=O)n2c(N)nc3ccccc32)cc1	CHRM5 antagonist 69, M4 antag 73
CC(C)OC(=O)c1sc2nc(-c3ccccc3)ccc2c1N	none
Cc1ccc(NC(=O)C2(C)Cc3ccccc3C(=O)O2)cc1 (stereo not given)	CHRM4 PAM 25
Cc1ccc(CN(C(=O)c2ccc(Cl)c([N+](=O)[O-])c2)C2CCS(=O)(=O)C2)o1 (stereo not given)	none
Nc1c(C(=O)CSc2nccn2-c2ccc(Cl)cc2)c(=O)[nH]c(=O)n1C1CC1	M5 PAM 18
CCCn1c(SCC(=O)N2CCCC2=O)nc2ccccc2c1=O	none
CC(=O)c1cccc(S(=O)(=O)N2CCC(C(=O)O)(c3ccccc3)CC2)c1	CHRM4 PAM 16
CCOC(=O)c1c(-c2ccccc2)csc1NC(=O)/C(C#N)=C\c1ccc(O)c(OC)c1	M5 ag 30.8
CC1CCCC(NC(=O)c2cccc(S(=O)(=O)N3CCN(c4ccccc4)CC3)c2)C1C (stereo not given)	none
O=C(CCCC1=NS(=O)(=O)c2ccccc2N1)OCc1ccc(Cl)cc1	none
COc1ccc(C(=O)c2sc(Nc3ccccc3)c(C(=O)Nc3ccc(OC)c(OC)c3)c2N)cc1	none
CC(C)(C)C(=O)Nc1ccc2c(c1)OCCOCCOc1cc(NC(=O)C(C)(C)C)ccc1OCCOCCO2	none
Nc1[nH]c(C(=O)c2ccccc2)c(-c2ccccc2Br)c1C(=O)NCCc1ccc(Cl)cc1Cl	none
C[C@H](NC(=O)c1ccccc1Cl)C(=O)Nc1ccccc1F	M4 antag 75
CC1(c2ccc(OC(F)F)cc2)NC(=O)N(CC(=O)Nc2ccc(F)cc2)C1=O (stereo not given)	M5 ag 24, M4 ag 32
O=C(Nc1cccc([N+](=O)[O-])c1)Nc1ccc2c(c1)CCC2	CHRM5 antagonist 35
COC(=O)C1=C(C(=O)OC)[C@@H]2Nc3ccccc3[C@@]23C[C@@H](C(=O)OC)N(C(=O)c2cccs2)C3=N1	CHRM4 PAM 25
O=C(Nc1ccc(N2CCN(C(=O)c3ccc(Cl)cc3)CC2)cc1)c1cccnc1	none
COc1cc(OC)c(NC(=O)CC2SC(N)=NC2=O)cc1Cl (stereo not given)	none
CCN(CC)C(=O)C1c2ccccc2Oc2ccccc21	M5 ag 53.3, M4 ag 32.7
Cc1ccc(C)c(N2CCN(C(=O)c3ccc(N4CCCC4=O)cc3)CC2)c1	none
CN(CC(=O)Nc1ccc(C#N)cc1)CC(=O)Nc1ccc(N2CCOCC2)cc1	none
Cc1cc(NC(=O)CSc2ccc3nnc(CCNC(=O)c4ccccc4)n3n2)no1	CHRM4 PAM 30
O=C(COc1ccc(C(F)(F)F)cc1[N+](=O)[O-])Nc1cccc(C(F)(F)F)c1	CHRM4 PAM 30
CCCCCCCCNc1ncnc2ccccc12	CHRM5 antagonist 43, M4 antag 27
COc1cccc(C(NC(C)=O)c2nc(-c3ccoc3)cs2)c1 (stereo not given)	none
Cc1cc(Nc2nc3ccccc3[nH]c2=O)n(-c2ccccc2)n1	M5 PAM 23.3
CC1(C(=O)NCc2cccs2)Cc2c(-c3ccccc3)ccnc2O1 (stereo not given)	none
Cc1ccc(S(=O)(=O)N2C[C@H]3N(C(=O)OC(C)C)N(C(=O)OC(C)C)C[C@H](OC(=O)Nc4cccs4)[C@@]3(O)C2)cc1	none
C[C@@H]1CCCCO[C@H](CN(C)C(=O)Nc2ccccc2)[C@@H](C)CN([C@H](C)CO)C(=O)c2cc(NS(=O)(=O)c3cn(C)cn3)ccc2O1	none
NC(=O)CCN1CCN(CCOC2Cc3cc(Cl)ccc3Sc3ccccc32)CC1 (stereo not given)	CHRM5 antagonist 28
N#Cc1ccccc1/C=C/C(=O)N1CCOCC1	M5 ag 34
Cc1cc(C)c(OCC(=O)Nc2ccccc2N2CCCCC2)c(C)c1	none
c1ccc(CNc2nc(NCCOc3ccccc3)c3sccc3n2)cc1	CHRM5 antagonist 35, M4 ag 58, M4 antag 54
COc1cc(C2NC(=O)N(C)C(C)=C2C(=O)OCc2ccccc2)cc(Br)c1O (stereo not given)	CHRM4 PAM 14
O=C(NC1CC1)C1CCN(C2CCN(C(=O)/C=C/c3cccc(F)c3F)CC2)CC1	none
CCN1C(=O)N/C(=C/c2cc(C)n(Cc3ccccc3)c2C)C1=O	none
O=S1(=O)CCS(=O)(=O)C1c1ccccc1	M5 PAM 20.2
O=c1cc(O)c2c(=O)[nH]c(=O)n(-c3ccccc3)c2[nH]1	CHRM4 PAM 16
CCN(CC)c1ccc(S(=O)(=O)N2CCOCC2)cc1NC(=O)CNCc1cccc(Cl)c1	none
CCCCn1nnnc1C(c1ccc(OC)cc1)N1CCN(C/C=C/c2ccccc2)CC1 (stereo not given)	none
NS(=O)(=O)c1ccc(NC(=O)C2C3C=CC(C3)C2C(=O)O)cc1 (stereo not given)	M5 PAM 18
COc1ccc(/C=C/C(=O)Nc2ccccc2C(=O)NCC(c2ccc(OC)cc2)N(C)C)cc1 (stereo not given)	none
Cc1cc(C)nc(Sc2ncnc(N)c2[N+](=O)[O-])n1	none
Nc1c(-c2ccccc2)c(CSc2nc3ccccc3[nH]2)nn1-c1ccc(C(=O)O)cc1	CHRM4 PAM 23.7
CC(C)(C)NS(=O)(=O)c1ccc(NC(=S)NC(=O)C2CC2)cc1	none
Cc1nc(NS(=O)(=O)c2ccccc2)sc1NC(=O)OCCN(C)C	M5 ag 27
Cc1oc2c(CN3CCCC3)c(O)ccc2c(=O)c1-c1ccc(Br)cc1	M4 antag 70
CCCS(=O)(=O)NC(=O)C1(C)CCCN(C(=O)Cc2ccc3ccccc3c2)C1 (stereo not given)	none
O=C(CCNC(=O)c1ccco1)NNC(=O)c1ccc(Br)cc1	CHRM4 PAM 23.1
COc1ccc(-c2nc3ccc(N4CCCC4)cc3c(=O)[nH]2)cc1OC	M5 PAM 19
CCOC(=O)N1CCN(C(=O)c2ccc3c(=O)n(CCC4=CCCCC4)c(=O)[nH]c3c2)CC1	M4 antag 39.4
